Measurements reported in ChEMBL document CHEMBL2429791, “Preparation of asymmetric urea derivatives that target prostate-specific membrane antigen for SPECT imaging” (J Med Chem, 2013).

Legend:
Intestine [1] = test: Biodistribution in intestine of C.B.-17/Icr +/+ Jcl mouse xenografted with human LNCAP and PC3 cells at 25.9 MBq, iv after 1 hr; type: ADME, organism-based; conditions: in vivo
Outline: (§1)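 ¹²⁵I-labelled tracer given iv by tail vein to mice (22–24 g) bearing LNCaP (left shoulder) and PC-3 (right shoulder) xenografts of about 5–10 mm, grown from 1–5 × 10⁶ cells in 1:1 Matrigel. n=4 per time point; decapitated at 2 min, 30 min, 1, 3, 6 h. Tissues weighed and counted; uptake as %ID/g, mean ± SD.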

Muscle tissue = test: Biodistribution in muscle of C.B.-17/Icr +/+ Jcl mouse xenografted with human LNCAP and PC3 cells at 25.9 MBq, iv after 2 mins; type: ADME, organism-based; conditions: in vivo
Outline: (§2)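 Radioiodinated (¹²⁵I) tracer given by tail-vein injection to mice bearing LNCaP (left shoulder) and PC-3 (right shoulder) xenografts, 22–24 g, grown to about 5–10 mm. Groups of n=4 were decapitated at 2 min, 30 min, 1 h, 3 h or 6 h. Tissues were weighed and counted, and uptake was expressed as %ID/g (mean ± SD).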

Blood [2] = test: Biodistribution in blood of C.B.-17/Icr +/+ Jcl mouse xenografted with human LNCAP and PC3 cells at 25.9 MBq, iv after 6 hrs; type: ADME, organism-based; conditions: in vivo; outline: as §1
Stomach = test: Biodistribution in stomach of C.B.-17/Icr +/+ Jcl mouse xenografted with human LNCAP and PC3 cells at 25.9 MBq, iv after 2 mins; type: ADME, organism-based; conditions: in vivo; outline: as §2
LNCaP [3] = test: Biodistribution in LNCAP cells in C.B.-17/Icr +/+ Jcl mouse xenografted with human LNCAP and PC3 cells at 25.9 MBq, iv after 2 mins; type: ADME, organism-based; conditions: in vivo; outline: as §1
Nucleic Acid [4] = test: Ratio of drug level in human PC3 cells xenografted in C.B.-17/Icr +/+ Jcl mouse to muscle of C.B.-17/Icr +/+ Jcl mouse xenografted with human LNCAP and PC3 cells at 25.9 MBq, iv after 6 hrs; type: ADME, organism-based; conditions: in vivo
Outline: (§3)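 Mice (22–24 g) carried PC-3 (right shoulder) and LNCaP (left shoulder) tumors, raised by injecting 1–5 × 10⁶ cells in 1:1 PBS/Matrigel and used at about 5–10 mm diameter. [¹²⁵I]-tracer was given via the tail vein, n=4 per time point, and mice were decapitated at 2 min, 30 min, 1, 3 or 6 h. Tissues were weighed and γ-counted as %ID/g. Tumor/blood and tumor/muscle ratios were taken from %ID/g, mean ± SD.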

Spleen [5] = test: Biodistribution in spleen of C.B.-17/Icr +/+ Jcl mouse xenografted with human LNCAP and PC3 cells at 25.9 MBq, iv after 30 mins; type: ADME, organism-based; conditions: in vivo, 0.5 h; outline: as §2
Spleen [6] = test: Biodistribution in spleen of C.B.-17/Icr +/+ Jcl mouse xenografted with human LNCAP and PC3 cells at 25.9 MBq, iv after 3 hrs; type: ADME, organism-based; conditions: in vivo; outline: as §2
Heart = test: Biodistribution in heart of C.B.-17/Icr +/+ Jcl mouse xenografted with human LNCAP and PC3 cells at 25.9 MBq, iv after 1 hr; type: ADME, organism-based; conditions: in vivo; outline: as §1
Nucleic Acid [7] = test: Ratio of drug level in human PC3 cells xenografted in C.B.-17/Icr +/+ Jcl mouse to muscle of C.B.-17/Icr +/+ Jcl mouse xenografted with human LNCAP and PC3 cells at 25.9 MBq, iv after 30 mins; type: ADME, organism-based; conditions: in vivo, 0.5 h; outline: as §3
Spleen [8] = test: Biodistribution in spleen of C.B.-17/Icr scid/scid Jcl mouse xenografted with human LNCAP and PC3 cells at 25.9 MBq, iv after 30 mins in presence of 2-PMPA; type: ADME, organism-based; conditions: in vivo, 0.5 h
Outline: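 Blocking study: the ¹²⁵I tracer was coinjected via the tail vein with 2-PMPA (50 mg/kg) into LNCaP/PC-3 tumor-bearing mice, 22–24 g. Mice were decapitated 30 min after injection. Tissues were weighed and counted, giving %ID/g.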

Serum = test: Drug degradation in C.B.-17/Icr +/+ Jcl mouse serum after 6 hrs; type: ADME, cell-free
Outline: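 Serum came from heart blood of isoflurane-anesthetized male C.B.-17/Icr +/+ mice (20–22 g), centrifuged at 1,500 × g and stored at −80 °C. ¹²⁵I tracer was incubated in serum at 37 °C, then methanol was added. The sample was centrifuged at 5,000 × g, passed through a 0.45 μm filter, and analyzed by radio-HPLC for intact tracer versus degradation peaks.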

Spleen [9] = test: Biodistribution in spleen of C.B.-17/Icr +/+ Jcl mouse xenografted with human LNCAP and PC3 cells at 25.9 MBq, iv after 6 hrs; type: ADME, organism-based; conditions: in vivo; outline: as §2
[10] = Ratio of drug level in human PC3 cells xenografted in C.B.-17/Icr +/+ Jcl mouse to blood of C.B.-17/Icr +/+ Jcl mouse xenografted with human LNCAP and PC3 cells at 25.9 MBq, iv after 30 mins; type: ADME, organism-based; conditions: PC3 tumour xenograft relative to blood; outline: as §3
Nucleic Acid [11] = test: Ratio of drug level in human LNCAP cells xenografted in C.B.-17/Icr +/+ Jcl mouse to muscle of C.B.-17/Icr +/+ Jcl mouse xenografted with human LNCAP and PC3 cells at 25.9 MBq, iv after 6 hrs; type: ADME, organism-based; conditions: in vivo
Outline: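 Tumor-to-blood and tumor-to-muscle ratios were calculated from %ID/g values in ¹²⁵I-tracer biodistribution in LNCaP/PC-3 xenografted mice. Tail-vein dosing, n=4 per time point, sacrifice at 2 min, 30 min, 1, 3 or 6 h.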

Nucleic Acid [12] = test: Ratio of drug level in human LNCAP cells to human PC3 cells xenografted in C.B.-17/Icr […] Jcl mouse at 25.9 MBq, iv after 2 mins; type: ADME, organism-based; conditions: in vivo
Thyroid gland [13] = test: Biodistribution in thyroid of C.B.-17/Icr +/+ Jcl mouse xenografted with human LNCAP and PC3 cells at 25.9 MBq, iv after 30 mins; type: ADME, organism-based; conditions: in vivo, 0.5 h; outline: as §2
PC-3 = test: Biodistribution in PC3 cells in C.B.-17/Icr +/+ Jcl mouse xenografted with human LNCAP and PC3 cells at 25.9 MBq, iv after 1 hr; type: ADME, organism-based; conditions: in vivo; outline: as §1
Thyroid gland [14] = test: Biodistribution in thyroid of C.B.-17/Icr +/+ Jcl mouse xenografted with human LNCAP and PC3 cells at 25.9 MBq, iv after 6 hrs; type: ADME, organism-based; conditions: in vivo; outline: as §2
LNCaP [15] = test: Biodistribution in LNCAP cells in C.B.-17/Icr +/+ Jcl mouse xenografted with human LNCAP and PC3 cells at 25.9 MBq, iv after 6 hrs; type: ADME, organism-based; conditions: in vivo; outline: as §1
Liver = test: Biodistribution in liver of C.B.-17/Icr […] Jcl mouse xenografted with human LNCAP and PC3 cells at 25.9 MBq, iv after 30 mins; type: ADME, organism-based; conditions: in vivo, 0.5 h; outline: as §1
Thyroid gland [16] = test: Biodistribution in thyroid of C.B.-17/Icr +/+ Jcl mouse xenografted with human LNCAP and PC3 cells at 25.9 MBq, iv after 2 mins; type: ADME, organism-based; conditions: in vivo; outline: as §2
Intestine [17] = test: Biodistribution in intestine of C.B.-17/Icr +/+ Jcl mouse xenografted with human LNCAP and PC3 cells at 25.9 MBq, iv after 3 hrs; type: ADME, organism-based; conditions: in vivo; outline: as §1
Blood [18] = test: Biodistribution in blood of C.B.-17/Icr scid/scid Jcl mouse xenografted with human LNCAP and PC3 cells at 25.9 MBq, iv after 2 mins; type: ADME, organism-based; conditions: in vivo
Lung = test: Biodistribution in lung of C.B.-17/Icr +/+ Jcl mouse xenografted with human LNCAP and PC3 cells at 25.9 MBq, iv after 6 hrs; type: ADME, organism-based; conditions: in vivo; outline: as §2

## O=C(O)CC[C@H](NC(=O)N[C@@H](CSC1CC(=O)N(CCCC[C@H](NC(=O)CNC(=O)c2cccc([125I])c2)C(=O)O)C1=O)C(=O)O)C(=O)O (stereo not given in full)
Intestine [1]
  Drug uptake: 16.5 % ID/g
Muscle tissue
  Drug uptake: 1.4 % ID/g
Blood [2]
  Drug uptake: 0.5 % ID/g
Stomach
  Drug uptake: 0.7 %ID/g
LNCaP [3]
  Drug uptake: 4.2 % ID/g
Nucleic Acid [4]
  Ratio: 2.1
Spleen [5]
  Drug uptake: 43.3 % ID/g
Spleen [6]
  Drug uptake: 16.1 % ID/g
Heart
  Drug uptake: 1.3 % ID/g
Nucleic Acid [7]
  Ratio: 1.6
Spleen [8]
  Drug uptake: Not Active
Serum
  Stability: Stable
Spleen [9]
  Drug uptake: 9.7 % ID/g
[10]
  Kp at 0.5 h: 0.7
Nucleic Acid [11]
  Ratio: 76.7
Nucleic Acid [12]
  Ratio: 1.5
Thyroid gland [13]
  Drug uptake: 0 %ID
PC-3
  Drug uptake: 0.7 % ID/g
Thyroid gland [14]
  Drug uptake: 0.02 %ID
LNCaP [15]
  Drug uptake: 6.7 % ID/g
Liver
  Drug uptake: 13.7 % ID/g
Thyroid gland [16]
  Drug uptake: 0.02 %ID
Intestine [17]
  Drug uptake: 5.8 % ID/g
Blood [18]
  Drug uptake: 8.9 % ID/g
Lung
  Drug uptake: 0.9 % ID/g
